# From PubChem BioAssay
# hDAT+cocaine: changed human dopamine transporter uptake under cocaine IC80 | 110,000 tested, 1.3% active | Q01959 | B-score at 10 µM | LLC-PK1 hDAT cells, [14C]-dopamine uptake with cocaine IC80; actives deviate in either direction;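 active = Z score or B-score, a plate-position-corrected score, falls beyond the plate's 99.7% confidence bounds, in either direction; inactive = both scores lie inside the 99.7% bounds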;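 note: scored against the spread of the other compound wells on the same plate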
# Cav3 T inh: blocks human Cav3.2 T-type calcium channel; O95180; Cav3.2-expressing cells, Fluo-4 calcium fluorescence FDSS; active compounds read low; B-score at 10 µM; 100,000 tested, 4% active; AID 449739;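 active = single-dose well whose peak fluorescence ratio is a statistical outlier from its plate by either plate-standardised score or position-corrected B-score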
# HIV Rev-RRE inh: disrupts HIV-1 Rev binding to RRE RNA; 97,000 tested, 0.79% active; Rev peptide-RRE RNA binding, FRET; P05866; AID 704; inhibition, % at 8 µM;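 active = inhibition above the screen-wide mean plus 3 SD, cut at about 35% in these data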;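 note: 0% = median DMSO wells and 100% = median Neomycin B control wells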
#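 assay system = Cy5-tagged RRE RNA duplex with fluorescein-tagged Rev peptide | incubation = 5 + 15 min at 25 °C | also added = labelled Rev peptide | measure = % inhibition of FRET ratio versus controls | benchmarks = DMSO wells as 0% and neomycin B wells as 100% inhibition | measured by = FRET fluorescence readout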
# Measles CPE: protection of cells from measles virus | protection (pct of control), % at 4 µM | 140,000 tested, 1.5% active | AID 841 | Measles virus-infected cells, CPE protection, absorbance; in the data active = protection mostly above about 24%, no sharp cut-off; inactive = mostly below about 26%
# Phagocyt inh: blocks phagocytosis by macrophages. AID 1029. 110,000 tested, 0.07% active. J774A.1 macrophage IgG-bead phagocytosis, imaging. inhibition, % at 5 µM;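 active = inhibition above the mean of the plate negative controls plus 5 SD, cut at about 13% in these data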;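 note: phagocytic index as fraction of beads internalized from green versus red external bead signal; plate controls were DMSO negative control for no effect and cytochalasin-D positive control for full effect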
# PTK2B oligo ant: Pyk2 (human) oligomerization antagonism; Q293 cells, Pyk2 FERM NanoBiT luminescence; active compounds read low; 99,000 tested, 0.83% active; z-score (the deposit names both 25 µM and 10 µM);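 active = Z-score of -3 or lower, scaled per plate to the spread of control and sample wells; inactive = z-score above -3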;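 note: negative z-score means lost luminescence so less FERM oligomerization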
# Target sequence (Q14289 whole entry, looked up): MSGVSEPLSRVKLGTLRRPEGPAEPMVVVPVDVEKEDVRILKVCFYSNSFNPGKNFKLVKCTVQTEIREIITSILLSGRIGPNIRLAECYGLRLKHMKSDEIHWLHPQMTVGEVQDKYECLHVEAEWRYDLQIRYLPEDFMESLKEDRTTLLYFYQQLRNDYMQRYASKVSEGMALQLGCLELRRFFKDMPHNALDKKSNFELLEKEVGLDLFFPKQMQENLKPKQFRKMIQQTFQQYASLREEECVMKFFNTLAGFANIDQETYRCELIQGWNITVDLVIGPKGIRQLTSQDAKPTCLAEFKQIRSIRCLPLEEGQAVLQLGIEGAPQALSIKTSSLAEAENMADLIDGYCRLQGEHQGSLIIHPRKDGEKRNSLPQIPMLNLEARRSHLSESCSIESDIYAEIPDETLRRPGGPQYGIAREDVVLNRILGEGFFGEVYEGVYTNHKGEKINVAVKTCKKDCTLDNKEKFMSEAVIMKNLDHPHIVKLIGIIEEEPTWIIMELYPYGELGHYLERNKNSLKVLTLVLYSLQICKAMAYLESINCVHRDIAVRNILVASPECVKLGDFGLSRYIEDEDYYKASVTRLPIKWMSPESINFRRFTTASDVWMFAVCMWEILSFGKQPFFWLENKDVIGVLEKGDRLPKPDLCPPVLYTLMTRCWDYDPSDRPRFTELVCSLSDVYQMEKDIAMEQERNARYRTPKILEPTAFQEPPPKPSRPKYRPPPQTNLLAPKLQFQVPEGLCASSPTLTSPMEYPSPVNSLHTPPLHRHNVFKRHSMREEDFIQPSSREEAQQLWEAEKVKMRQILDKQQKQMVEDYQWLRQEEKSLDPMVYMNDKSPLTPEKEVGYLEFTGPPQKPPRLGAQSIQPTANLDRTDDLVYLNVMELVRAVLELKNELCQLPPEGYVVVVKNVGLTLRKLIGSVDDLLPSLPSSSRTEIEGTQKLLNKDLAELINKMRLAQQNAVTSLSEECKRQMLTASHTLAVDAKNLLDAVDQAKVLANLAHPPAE
# Starred values were filed as active, the others as inactive; · = not tested or not shown; [ ] = remark or other dose. Sampled rows, rich in hits. Any-hit rate of the full collection: about 5.9%.
SMILES,hDAT+cocaine,Cav3 T inh,HIV Rev-RRE inh,Measles CPE,Phagocyt inh,PTK2B oligo ant
COC(=O)C1=C(c2cc3ccccc3o2)C[C@@H]2CC[C@H]1N2C(=O)NCCO,-0.417,0.3,·,·,·,·
CN(C)c1ccc(NC(=O)CN2C(=O)CN=C(c3ccccc3)c3cc(Cl)ccc32)cc1,1.12,-8.87*,6.4,6.7,-0.4,·
CCCCC/C(=N\O)c1c[nH]c2ccccc12,-0.00656,-4.6*,-1.9,18.1,·,-1.73
O=P(Nc1ccccc1Cl)(c1ccccc1)c1nc2c(s1)CCCC2 (stereo unspecified),-0.703,-5.88*,10.1,11.6,·,-1.55
NCCc1c[nH]c2ccccc12,0.0368,0.932,·,12.9,·,·
COc1ccc(C(Nc2ccccc2)P(=O)(Oc2ccccc2)Oc2ccccc2)cc1 (stereo unspecified),·,·,·,3.3,·,·
CCN(C(=O)Oc1ccccc1)c1ccc(C(O)(C(=O)OC)C(F)(F)F)cc1 (stereo unspecified),·,·,·,23.7,-12.4,-2.48
CP(C)(=O)CCC(=O)O,0.512,-0.37,9.5,37.7*,-0.9,0.55
CCCNC(=O)N1[C@H]2CC[C@@H]1C(C(=O)OC)=C(c1cc3ccccc3o1)C2,1.65,-0.426,·,·,·,·
Cc1ccc2c(c1)C1CN(C)CCC1N2C(=O)Nc1cccc(Cl)c1 (stereo unspecified),3.42*,0.203,-7.1,22.4,·,-0.09
CCOC(=O)C(O)(c1ccc(N(CC)S(=O)(=O)c2ccccc2)cc1)C(F)(F)F (stereo unspecified),0.353,-5.14*,6.3,7.0,-0.4,-1.67
CN1C(=O)C(=Cc2ccc(N3CCCCC3)o2)C(=O)N(C)C1=S,-1.32,-6.71*,120.5*[fluorescence artefact?],1.9,·,-0.06
COC(=O)C1=C(c2cc3ccccc3s2)C[C@@H]2CC[C@H]1N2C(=O)N1CCOCC1,-0.654,0.812,·,·,·,·
Cc1ccc(NC(=O)CN2C(=O)CN=C(c3ccccc3)c3cc(Cl)ccc32)cc1,0.158,-6.68*,11.6,36.0,0.1,·
OC(COCc1ccc(Cl)cc1)CN1CC=C(c2ccccc2)CC1 (stereo unspecified),-0.0205,-6.59*,·,3.2,-0.6,-0.01
O=C(O)CC[N+](=O)[O-],1.21,·,·,·,·,·
CCN(c1ccc(C(O)(C(=O)OC)C(F)(F)F)cc1)S(=O)(=O)c1ccccc1 (stereo unspecified),0.581,-2.91*,·,7.6,-0.1,-1.49
CCn1c(O)c(C=Nc2ccc(N3CCOCC3)c(Br)c2)c(=O)n(CC)c1=S,·,·,26.8,4.3,-2.6,-0.18
O=S(=O)(c1ccccc1)N1CC1c1ccccc1 (stereo unspecified),·,·,·,1.6,-2.1,·
CCOC(=O)[C@@]1(C#N)C(c2ccc(Cl)c(Cl)c2)[C@H](C(N)=O)N2C=C(C(C)=O)C=C[C@H]21 (stereo partly specified),-0.165,-2.12,22.9,12.9,0.1,0.44
O=C1NC(=O)N(c2ccc3c(c2)OCO3)C(=O)/C1=C/c1ccc(N2CCCCC2)o1,-1.62,-4.43,124.3*[fluorescence artefact?],10.4,-0.4,0.27
O=C(Cn1ncc2c3ccccc3n(Cc3cccc(Cl)c3)c2c1=O)N1CCC2(CC1)OCCO2,5.98*,-10.7*,·,3.5,-0.4,0.12
COC(=O)C1=C(c2cc3ccccc3s2)C[C@@H]2CC[C@H]1N2C(=O)NCCNC(C)=O,-1.89,0.614,·,·,·,·
CCC(C)C1N=C(c2ccccc2)c2cc(Cl)ccc2N(CC(=O)NCc2ccco2)C1=O (stereo unspecified),-0.568,0.633,11.0,13.7,-0.3,·
O=c1[nH]c(=O)n(CCC2=CCCCC2)c(O)c1C=NCc1cccnc1,·,·,-4.7,0.4,1.0,-3.19*
CC(C)[C@H]1C(=O)O[C@H](C(C)C)C(=O)N(C)[C@@H](C(C)C)C(=O)O[C@H](C(C)C)C(=O)N(C)[C@@H](C(C)C)C(=O)O[C@H](C(C)C)C(=O)N1C,-0.413,-3.9*,·,·,·,·
Nc1ccncc1,-0.445,0.52,·,18.6,·,·
CN(C)c1ccc(NC(=O)CN2C(=O)CN=C(c3ccccc3)c3ccccc32)cc1,0.465,-5.04*,3.6,8.6,-0.4,-0.39
CCn1c(O)c(C=Nc2ccc(N3CCOCC3)cc2)c(=O)n(CC)c1=S,0.0419,-4.48*,97.8*[fluorescence artefact?],35.1*,2.0,-1.66
Cc1ccc2c(c1)C1CN(C)CCC1N2C(=O)c1ccco1 (stereo unspecified),0.293,0.803,6.6,8.7,2.2,1.39
